Holding throughout (type): functional, cell-based
Assay [1] has as its system HT-29. Briefly: Apoptosis induction in human HT29 cells after 24 hrs. The settings on record: HT-29, 24 h. In outline: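 HT29 cells seeded at 25 000/well and attached 24 h, then exposed for 24 h at 37 C to compound (0-1000 M, added from DMSO; final DMSO 0.5%, 1.0% at 600 µM). Cells harvested, stained with PI, and 10 000 events counted by flow cytometry. PI-negative cells scored as living and EC50 fitted from the curves. Mean of 3-4 independent experiments.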

Assay [2] concerns HT-29. Description: Induction of PARP cleavage in human HT29 cells after 8 hrs. In outline:
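HT29 cells incubated 8 h with a range of compound concentrations. The 116 kDa PARP cleavage was detected by Western blot.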

The next assay has as its system SW480. Description: Inhibition of serum-induced expression of cyclin D in human SW480 cells after 5 hrs. The gist of the method:
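SW480 cells starved of serum overnight, then stimulated with serum for 5 h with or without a range of compound concentrations. Cyclin D1 level read by Western blot.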

Assay [3] concerns HT-29. Description: Induction of DNA fragmentation in human HT29 cells after 48 hrs by Nicoletti assay. In outline:
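HT29 cells seeded 25 000/well, attached 24 h, then treated with compound for 48 h. Trypsinized, resuspended in Nicoletti buffer (0.1% Tx-100, 0.1% Na citrate, 50 g/mL PI), held overnight at 4 C. DNA content of nuclei measured by FACS to assess fragmentation.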

Assay [4] concerns HT-29. Description: Effect on cell death in HT29 cells pretreated with GSH synthesis inhibitor BSO. The settings on record: Homo sapiens. The gist of the method:
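HT29 cells seeded 25 000/well, attached 24 h; 200 µM BSO for 4 h at 37 C, washed, then medium with or without EtGSH (10 mM) 3 h, washed. Then compound in DMSO (final 0.5%) for 24 h at 37 C; cells harvested, stained with PI, 10 000 events by flow cytometry; PI-negative cells counted as living. Mean of four independent experiments, standard deviations.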

Activity calls are given as the source filed them. No cut-off for these calls is given here.

As a reminder, the EC50 is the midpoint of the concentration-response curve. A higher EC50 goes with lower potency in that assay. Take `CC(=O)Oc1ccccc1C(=O)Oc1ccc(CCl)cc1`: the EC50 with HT-29 [1] was 40.1 µM. Besides, the result with HT-29 [2] and in the assay with SW480 was Active.

Regarding `CC(=O)Oc1ccc(CCl)cc1`, the EC50 in the assay with HT-29 [1] is 8.7 µM. The result in the assay with HT-29 [2], in the assay with HT-29 [3], in the assay on SW480 and with HT-29 [4] was Active.

As for `CC(=O)Oc1ccccc1C(=O)Oc1ccc(CO[N+](=O)[O-])cc1`, in the assay with HT-29 [1], it took 107 µM to reach a half-maximal effect (EC50). For the same compound, the outcome in the assay with HT-29 [2], in the assay with HT-29 [3], with SW480 and in the assay on HT-29 [4] was Active.

`CC(=O)Oc1ccccc1C(=O)Oc1cccc(CO[N+](=O)[O-])c1` [NCX-4016] returned an EC50 with HT-29 [1] of 1000 µM. Further, the result in the assay on SW480 was inactive.

On to `CC(=O)N[C@@H](C(=O)O)C(C)(C)SN=O`, for which the EC50 with HT-29 [1] was greater than 1000 µM.

In the assay on HT-29 [1], `CC(=O)Oc1ccccc1C(=O)Oc1cccc(CO)c1` displayed an EC50 greater than 1000 µM.

In the assay with HT-29 [1], `CC(=O)Oc1ccccc1C(=O)O` [ASPIRIN] returned an EC50 greater than 1000 µM.

In the case of `CC(=O)Oc1ccc(CO[N+](=O)[O-])cc1`, the EC50 in the assay on HT-29 [1] turned out to be 9.3 µM. The result in the assay with HT-29 [2] and with SW480 was Active.

These data come from ChEMBL document CHEMBL1139864, “Chemical insights in the concept of hybrid drugs: the antitumor effect of nitric oxide-donating aspirin involves a quinone methide but not nitric oxide nor aspirin” (J Med Chem, 2007).
